{"data": "Experimental data collected from several papers", "CYP1A1": "Cytochrome P450 1A1 (CYP1A1, Homo sapiens, UniProt P04798)", "note": "Protocols differ between the studies behind these lines. pKi: −log10 of the molar value."}
{"SMILES": "O=C(O)CCC(NC(=O)NC(CCCCNC(=O)CCCCCCC(=O)NCCCCC(NC(=O)C(Cc1ccccc1)NC(=O)C(Cc1ccccc1)NC(=O)CN1CCN(CC(=O)O)CCN(CC(=O)O)CCN(CC(=O)O)CC1)C(=O)O)C(=O)O)C(=O)O (centres unmarked)", "target": "Glutamate carboxypeptidase 2 (FOLH1, Homo sapiens, UniProt Q04609)", "test": "enzyme activity, inhibitor, fluorescence", "pKi": 8.91}
{"SMILES": "NCCCC[C@H](NC(=O)[C@@H]1CCCN1C(=O)[C@@H]1CSSC[C@H](NC(=O)CNC(=O)CNC(=O)CN)C(=O)N[C@@H](Cc2ccc(O)cc2)C(=O)N[C@@H](Cc2ccccc2)C(=O)N[C@@H](CCC(N)=O)C(=O)N[C@@H](CC(N)=O)C(=O)N1)C(=O)NCC(N)=O", "target": "Vasopressin V1a receptor (AVPR1A, Homo sapiens, UniProt P37288)", "test": "ligand displacement, radioligand", "setting": "cell membranes", "pKi": 5.96}
{"SMILES": "CC[C@H](C)[C@H](NC(=O)[C@H](CCC(=O)O)NC(=O)[C@H](CC(=O)O)NC(=O)CNC(=O)[C@H](CC(C)C)NC(=O)[C@H](CCCNC(=N)N)NC(=O)[C@H](CCCNC(=N)N)NC(=O)[C@H](CC(C)C)NC(=O)CNC(=O)[C@H](CCC(N)=O)NC(=O)[C@@H](NC(=O)[C@H](CCSC)NC(=O)[C@H](Cc1c[nH]c2ccccc12)NC(=O)[C@@H](NC(=O)[C@H](CCC(=O)O)NC(=O)[C@@H]1CCCN1C(=O)[C@H](CCCNC(=N)N)NC(C)=O)[C@@H](C)CC)[C@@H](C)O)C(=O)N[C@@H](CC(N)=O)C(=O)N[C@@H](C)C(=O)N[C@@H](Cc1ccc(O)cc1)C(=O)N[C@@H](Cc1ccc(O)cc1)C(=O)N[C@@H](C)C(=O)N[C@@H](CCCNC(=N)N)C(N)=O", "target": "Apoptosis regulator Bcl-2 (BCL2, Homo sapiens, UniProt P10415)", "test": "ligand displacement, FP", "pKi": "~5.54"}
{"SMILES": "CCn1c(-c2nc3cc(C(=O)N4CCC[C@@H](N)C4)cc(OC)c3n2C)cc2cccnc21", "target": "Protein-arginine deiminase type-1 (PADI1, Homo sapiens, UniProt Q9ULC6)", "test": "enzyme activity, inhibitor", "pKi": 3.24}
{"SMILES": "C#Cc1ccc2c(=O)cc(-c3ccccc3)oc2c1", "target": "CYP1A1", "test": "enzyme activity, inhibitor, fluorescence", "setting": "6 min, pH 7.6", "pKi": 7.62}
{"SMILES": "CCc1cc(O)c(Oc2ccccc2)cc1F", "target": "Enoyl-[acyl-carrier-protein] reductase [NADPH] FabI (Staphylococcus aureus, UniProt Q6GI75)", "test": "enzyme activity, inhibitor", "pKi": 10.05}
{"SMILES": "C#Cc1ccc(-c2cc(=O)c3ccccc3o2)cc1", "target": "CYP1A1", "test": "enzyme activity, inhibitor, fluorescence", "setting": "6 min, pH 7.6", "pKi": 7.41}
{"SMILES": "CC(C)=CCc1c(O)cc(O)c2c1O[C@H](c1ccc(O)cc1)CC2=O", "target": "CYP1A1", "test": "enzyme activity, inhibitor, fluorescence", "setting": "15 min, pH 7.4", "pKi": 6.70}
